For orientation: inhibition means the change of the read-out against control, counted positive when it falls.

We go through 48 molecules from ChEMBL document CHEMBL1126197, “Orally active beta-lactam inhibitors of human leukocyte elastase-1. Activity of 3,3-diethyl-2-azetidinones” (J Med Chem, 1992).

Test [1] addresses T1, Neutrophil elastase (Homo sapiens) (UniProt P08246).
T1 sequence (whole entry): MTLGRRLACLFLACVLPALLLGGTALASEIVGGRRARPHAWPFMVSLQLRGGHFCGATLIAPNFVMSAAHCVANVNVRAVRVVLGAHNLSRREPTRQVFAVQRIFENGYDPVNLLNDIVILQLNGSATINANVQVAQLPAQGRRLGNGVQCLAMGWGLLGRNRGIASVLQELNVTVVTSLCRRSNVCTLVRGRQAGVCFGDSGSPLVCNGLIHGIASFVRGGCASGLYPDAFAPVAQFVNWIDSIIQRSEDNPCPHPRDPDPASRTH
The test is described as follows: Percent inhibition in elastase-induced lung haemorrhage, when the compound is dosed orally at 30 mg/kg 30 min before challenge by HLE (Human leukocyte elastase). The format is functional, organism-based. Also on record: dose 30 mg/kg. In short, it runs like this:
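Anesthetized hamsters received the compound orally 30 min before intratracheal instillation of 50 units HLE. After 3 h, hemoglobin in the lung lavage was measured spectrophotometrically. Percent inhibition of hemorrhage was calculated for the drug-treated group against the vehicle-only group.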

For test [2], the target named is T1, Neutrophil elastase (Homo sapiens). The test is described as follows: elastase inhibitory activity, evaluated for second order rate constant (time-dependent inhibition). In short, it runs like this:
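HLE-catalyzed hydrolysis of MeO-Suc-Ala-Ala-Pro-Ala-pNA was followed while enzyme inactivation was monitored for 15 min. Second-order rate constants (kobs/I, M-1 s-1) were derived from this time-dependent inactivation.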

As for `CCC1(CC)C(=O)N(C(=O)NCc2ccc(OCc3ccccc3)cc2)C1Oc1ccc(C(=O)O)cc1` (configuration not stated), the inhibition in test [1] is -9%. In test [2], the second order rate constant kobs/[I] amounted to 12000 M⁻¹ s⁻¹. With `CCC1(CC)C(=O)N(C(=O)NCCCCc2ccccc2)C1Oc1ccc(C(=O)O)cc1` (configuration not stated), the inhibition in test [1] amounted to 35%. In test [2], this molecule had a second order rate constant kobs/[I] of 9200 M⁻¹ s⁻¹. Turning to `CCC1(CC)C(=O)N(C(=O)NCc2cccs2)C1Oc1ccc(C(=O)O)cc1` (configuration not stated), the inhibition in test [1] came out at 52%. In addition, in test [2], the second order rate constant kobs/[I] amounted to 4900 M⁻¹ s⁻¹. The like results for `CCC1(CC)C(=O)N(C(=O)NCCCCOc2ccccc2)C1Oc1ccc(C(=O)O)cc1` (configuration not stated) were, in that order, 30% and 3400 M⁻¹ s⁻¹. As for `CCC1(CC)C(=O)N(C(=O)NCc2ccc(OC)c(C)c2)C1Oc1ccc(C(=O)O)cc1` (configuration not stated), the inhibition in test [1] turned out to be 64%. In test [2], this molecule came in with a second order rate constant kobs/[I] of 13100 M⁻¹ s⁻¹. For the molecule `CCC1(CC)C(=O)N(C(=O)NCCc2ccccc2)C1Oc1ccc(C(=O)O)cc1` (configuration not stated), in test [1], the inhibition is 33%. Further, the second order rate constant kobs/[I] in test [2] is 1300 M⁻¹ s⁻¹. Regarding `CCC1(CC)C(=O)N(C(=O)NCc2ccc(N(C)C)cc2)C1Oc1ccc(C(=O)O)cc1` (configuration not stated), the inhibition in test [1] amounted to 25%. Also, in test [2], the second order rate constant kobs/[I] was 10000 M⁻¹ s⁻¹. The like results for `CCC1(CC)C(=O)N(C(=O)NCc2ccc(C)cc2)C1Oc1ccc(CC(=O)O)cc1` (configuration not stated) were, in that order, 72% and 4500 M⁻¹ s⁻¹.

For `CCC1(CC)C(=O)N(C(=O)NCc2ccc(-c3ccccc3)cc2)C1Oc1ccc(C(=O)O)cc1` (configuration not stated), the inhibition in test [1] amounted to 24%. The molecule also displayed a second order rate constant kobs/[I] in test [2] of 23200 M⁻¹ s⁻¹. Regarding `CCC1(CC)C(=O)N(C(=O)NCCCC(=O)c2ccccc2)C1Oc1ccc(C(=O)O)cc1` (configuration not stated), in test [1], the inhibition is 0%. In test [2], this molecule showed a second order rate constant kobs/[I] of 2000 M⁻¹ s⁻¹. Consider `CCC1(CC)C(=O)N(C(=O)NCc2ccccc2O)C1Oc1ccc(C(=O)O)cc1` (configuration not stated), for which, in test [1], the inhibition is -2%. The second order rate constant kobs/[I] in test [2] stood at 1500 M⁻¹ s⁻¹.

Turning to `CCC1(CC)C(=O)N(C(=O)NCc2ccc(SC)cc2)C1Oc1ccc(C(=O)O)cc1` (configuration not stated), in test [1], the inhibition was found to be 28%. This molecule also showed a second order rate constant kobs/[I] in test [2] of 9400 M⁻¹ s⁻¹.

For `CCN(Cc1ccccc1)C(=O)N1C(=O)C(CC)(CC)C1Oc1ccc(C(=O)O)cc1` (configuration not stated), the inhibition in test [1] was found to be 34%. In addition, in test [2], the second order rate constant kobs/[I] was found to be 2300 M⁻¹ s⁻¹.

In the case of `CCC1(CC)C(=O)N(C(=O)NCc2ccc(C(=O)O)cc2)C1Oc1ccc(C(=O)O)cc1` (configuration not stated), the inhibition in test [1] was found to be 25%. In test [2], the second order rate constant kobs/[I] worked out at 2200 M⁻¹ s⁻¹. The like results for `CCCCNC(=O)N1C(=O)C(CC)(CC)C1Oc1ccc(C(=O)O)cc1` (configuration not stated) were, in that order, 45% and 800 M⁻¹ s⁻¹. Regarding `CCC1(CC)C(=O)N(C(=O)NCc2ccsc2)C1Oc1ccc(C(=O)O)cc1` (configuration not stated), the inhibition in test [1] was determined as 53%. This molecule also came in with a second order rate constant kobs/[I] in test [2] of 1300 M⁻¹ s⁻¹. In turn, `CCC1(CC)C(=O)N(C(=O)NCc2ccc(O)cc2)C1Oc1ccc(C(=O)O)cc1` (configuration not stated) gave a second order rate constant kobs/[I] in test [2] of 3000 M⁻¹ s⁻¹. With `CCC1(CC)C(=O)N(C(=O)NCc2ccc(C)c(C)c2)C1Oc1ccc(C(=O)O)cc1` (configuration not stated), the inhibition in test [1] is 52%. This molecule also returned a second order rate constant kobs/[I] in test [2] of 21000 M⁻¹ s⁻¹. The like results for `CCC1(CC)C(=O)N(C(=O)NCc2ccc(C)c(OC)c2)C1Oc1ccc(C(=O)O)cc1` (configuration not stated) were, in that order, 76% and 6500 M⁻¹ s⁻¹.

In the case of `CCC1(CC)C(=O)N(C(=O)NCc2ccc(C(C)=O)cc2)C1Oc1ccc(C(=O)O)cc1` (configuration not stated), the inhibition in test [1] was found to be 37%. Moreover, in test [2], the second order rate constant kobs/[I] turned out to be 5900 M⁻¹ s⁻¹. `CCC1(CC)C(=O)N(C(=O)NCc2ccco2)C1Oc1ccc(C(=O)O)cc1` (configuration not stated): the inhibition in test [1] turned out to be 58%. Moreover, the second order rate constant kobs/[I] in test [2] was 5200 M⁻¹ s⁻¹. `CCC1(CC)C(=O)N(C(=O)NCc2ccccc2C)C1Oc1ccc(C(=O)O)cc1` (configuration not stated): in test [1], the inhibition amounted to 33%. Moreover, the second order rate constant kobs/[I] in test [2] came to 700 M⁻¹ s⁻¹. As to `CCC1(CC)C(=O)N(C(=O)NCc2ccc(C)cc2)C1Oc1ccc(C(=O)O)cc1` (configuration not stated), the inhibition in test [1] was 86%. In test [2], this molecule yielded a second order rate constant kobs/[I] of 4000 M⁻¹ s⁻¹. For `CCC1(CC)C(=O)N(C(=O)NCCCCCc2ccccc2)C1Oc1ccc(C(=O)O)cc1` (configuration not stated) the same measures were 15% and 4800 M⁻¹ s⁻¹.

As for `CCC1(CC)C(=O)N(C(=O)NCc2ccc(C(N)=O)cc2)C1Oc1ccc(C(=O)O)cc1` (configuration not stated), the inhibition in test [1] was 10%. This molecule showed a second order rate constant kobs/[I] in test [2] of 4300 M⁻¹ s⁻¹. `CCC1(CC)C(=O)N(C(=O)NCCCC(O)c2ccccc2)C1Oc1ccc(C(=O)O)cc1` (configuration not stated): the second order rate constant kobs/[I] in test [2] turned out to be 5100 M⁻¹ s⁻¹. Consider `CCC1(CC)C(=O)N(C(=O)NCCC(=O)c2ccccc2)C1Oc1ccc(C(=O)O)cc1` (configuration not stated), for which the inhibition in test [1] came out at 8%. For the same molecule, in test [2], the second order rate constant kobs/[I] turned out to be 2100 M⁻¹ s⁻¹. For the molecule `CCCCCCCCCNC(=O)N1C(=O)C(CC)(CC)C1Oc1ccc(C(=O)O)cc1` (configuration not stated), the second order rate constant kobs/[I] in test [2] was 8300 M⁻¹ s⁻¹.

In the case of `CCC1(CC)C(=O)N(C(=O)NCc2ccc(-c3ccccc3)cc2)C1Oc1ccc(CC(=O)O)cc1` (configuration not stated), in test [1], the inhibition turned out to be 19%. In test [2], this molecule returned a second order rate constant kobs/[I] of 29000 M⁻¹ s⁻¹. In the case of `CCC1(CC)C(=O)N(C(=O)NCc2ccc(C)cc2C)C1Oc1ccc(C(=O)O)cc1` (configuration not stated), the inhibition in test [1] was 45%. In test [2], this molecule returned a second order rate constant kobs/[I] of 1500 M⁻¹ s⁻¹. As to `CCC1(CC)C(=O)N(C(=O)NCC2CCCCC2)C1Oc1ccc(C(=O)O)cc1` (configuration not stated), the inhibition in test [1] was determined as 0%. Also, the second order rate constant kobs/[I] in test [2] came to 1400 M⁻¹ s⁻¹. For `CCC1(CC)C(=O)N(C(=O)NCc2ccccc2N)C1Oc1ccc(C(=O)O)cc1` (configuration not stated) the same measures were 73% and 1200 M⁻¹ s⁻¹. The like results for `CCC1(CC)C(=O)N(C(=O)NCc2ccc(N)cc2)C1Oc1ccc(C(=O)O)cc1` (configuration not stated) were, in that order, 2% and 1800 M⁻¹ s⁻¹. With `CCC1(CC)C(=O)N(C(=O)NCc2cc(C)cc(C)c2)C1Oc1ccc(C(=O)O)cc1` (configuration not stated), the inhibition in test [1] is 69%. For the same molecule, the second order rate constant kobs/[I] in test [2] is 14700 M⁻¹ s⁻¹. The like results for `CCC1(CC)C(=O)N(C(=O)NCc2ccccc2)C1Oc1ccc(CC(=O)O)cc1` (configuration not stated) were, in that order, 71% and 3200 M⁻¹ s⁻¹. With `CCC1(CC)C(=O)N(C(=O)NCc2ccccc2)C1Oc1ccc(C(=O)O)cc1` (configuration not stated), the inhibition in test [1] was 56%. The molecule further displayed a second order rate constant kobs/[I] in test [2] of 1500 M⁻¹ s⁻¹. `CCC1(CC)C(=O)N(C(=O)NCc2cccc(C)c2)C1Oc1ccc(C(=O)O)cc1` (configuration not stated): the inhibition in test [1] was 47%. In addition, in test [2], the second order rate constant kobs/[I] came out at 7000 M⁻¹ s⁻¹.

For `CCc1ccc(CNC(=O)N2C(=O)C(CC)(CC)C2Oc2ccc(C(=O)O)cc2)cc1` (configuration not stated), the inhibition in test [1] stood at 46%. In test [2], this molecule showed a second order rate constant kobs/[I] of 8200 M⁻¹ s⁻¹.

On to `CCC1(CC)C(=O)N(C(=O)NCc2cccc3ccccc23)C1Oc1ccc(C(=O)O)cc1` (configuration not stated), for which, in test [2], the second order rate constant kobs/[I] was 8400 M⁻¹ s⁻¹.

In the case of `CCC1(CC)C(=O)N(C(=O)NCc2ccc3c(c2)OCO3)C1Oc1ccc(C(=O)O)cc1` (configuration not stated), the inhibition in test [1] is 10%. The molecule also registered a second order rate constant kobs/[I] in test [2] of 5000 M⁻¹ s⁻¹. The like results for `CCC1(CC)C(=O)N(C(=O)NCc2ccc([N+](=O)[O-])cc2)C1Oc1ccc(C(=O)O)cc1` (configuration not stated) were, in that order, 22% and 5100 M⁻¹ s⁻¹. For `CCC1(CC)C(=O)N(C(=O)NCc2ccc(F)cc2)C1Oc1ccc(C(=O)O)cc1` (configuration not stated), the inhibition in test [1] was determined as 4%. The same molecule gave a second order rate constant kobs/[I] in test [2] of 2300 M⁻¹ s⁻¹. For `CCC1(CC)C(=O)N(C(=O)NCCCCCCc2ccccc2)C1Oc1ccc(C(=O)O)cc1` (configuration not stated) the same measures were 14% and 5000 M⁻¹ s⁻¹. Consider `CCC1(CC)C(=O)N(C(=O)NCCCOc2ccccc2)C1Oc1ccc(C(=O)O)cc1` (configuration not stated), for which, in test [1], the inhibition was found to be 40%. The second order rate constant kobs/[I] in test [2] is 3500 M⁻¹ s⁻¹. For the molecule `CCC1(CC)C(=O)N(C(=O)NCc2ccc(Cl)cc2)C1Oc1ccc(C(=O)O)cc1` (configuration not stated), the inhibition in test [1] turned out to be 29%. The molecule further came in with a second order rate constant kobs/[I] in test [2] of 3400 M⁻¹ s⁻¹.

In the case of `CCC1(CC)C(=O)N(C(=O)NCCCc2ccccc2)C1Oc1ccc(C(=O)O)cc1` (configuration not stated), the inhibition in test [1] is 12%. The molecule further showed a second order rate constant kobs/[I] in test [2] of 4500 M⁻¹ s⁻¹. On to `CCC1(CC)C(=O)N(C(=O)NCc2ccc(OC)cc2)C1Oc1ccc(C(=O)O)cc1` (configuration not stated), for which the inhibition in test [1] is 60%. The same molecule showed a second order rate constant kobs/[I] in test [2] of 5200 M⁻¹ s⁻¹.

Regarding `CCC1(CC)C(=O)N(C(=O)NCc2ccc3ccccc3c2)C1Oc1ccc(C(=O)O)cc1` (configuration not stated), in test [1], the inhibition was 37%. In test [2], this molecule gave a second order rate constant kobs/[I] of 21300 M⁻¹ s⁻¹.
